Measurements published in paper PMC8134988 (Heliyon, 2021).
“And” between values parts separate entries of the source, which are not always exact repeats. Identical values can stand only once.

Columns and labels:
[1] = system: T. cruzi strain HA trypomastigotes; details: ref Garcia et al. 2010; cited from earlier work
[2] = system: T. cruzi Talahuen strain intracellular amastigotes; test: Anti-T. cruzi in vitro assay in intracellular amastigotes; assay type: cell-based, Trypanosoma cruzi; details: for SI (selectivity index = LC50/EC50): LC50 U-937 / EC50 T. cruzi; for antitrypanosomal activity class: classified by EC50 in μg/mL
[3] = In vitro cytotoxicity in U-937 cells; assay type: cell-based; details: human, U-937 cells (non-infected)
How it was run: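 Non-infected U-937 cells at 10^5 cells/mL were mixed 1:1 with compound solutions at 200, 50, 12.5 and 3.125 µg/mL, alongside benznidazole, and held 72 h at 37 °C. MTT was added for 3 h, then formazan was dissolved in isopropanol/SDS and read at 570 nm. Viability was expressed versus unexposed cells, mortality as 100 − %viability, and LC50 was obtained by probit analysis.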

[4] = system: T. cruzi blood trypomastigotes (Talahuen strain); test: In vivo therapeutic response in BALB/c mice infected with T. cruzi; parameters: species or system Mus musculus (BALB/c mice); details: at the end of treatment
How it was run: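 BALB/c mice were inoculated intraperitoneally with 100 blood trypomastigotes of the Tulahuen β-gal strain taken from donor mice. From the first day of parasitaemia, seven groups (n = 6) were dosed orally at 100 mg/kg/day for 25 days with test compound, benznidazole or nothing. Parasitaemia per 0.1 mL blood was counted by hematocrit at TD0, TD25 and PTD30/60/90. Reduction was calculated per mouse against pre-treatment parasitaemia. Mice negative in all tests were scored cured.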

In the case of `COc1cccc(/C=C/c2ccc3ccccc3n2)c1OC` [(E)-2-(2,3-dimetoxystyryl) quinoline], the “inhibition of the presence of the parasite” value [1] is listed as 34.1%.

With `COc1cc(/C=C/c2ccc3cccc(OC(C)=O)c3n2)ccc1OC(C)=O` [Compound 3h, (E)-2-(4-Acetoxy-3-methoxystyryl)quinolin-8-yl acetate] the “SI (selectivity index = LC50/EC50)” value [2] was 0.2, the antitrypanosomal activity class [2] was “moderate (Moderate activity: 25 μg/mL > EC50 < 50 μg/mL)” and the CC50 at 72 h [3] was 5.9 µg/mL and 15.6 µM.

In the case of `O=C(Cn1ccnc1[N+](=O)[O-])NCc1ccccc1` [Benznidazol (BZ), Benznidazol, reference compound], the mice cured [4] is reported as 100%, the parasitaemia status ([4]; 100 mg/kg/day) is reported as “negative” and the “SI (selectivity index = LC50/EC50)” value [2] is reported as 8.7. The CC50 at 72 h [3] was > 200 µg/mL and 491 µM.

For `CC(=O)Oc1ccc(/C=C/c2ccc3cccc(OC(C)=O)c3n2)c(OC(C)=O)c1` [Compound 3g, (E)-4-(2-(8-Acetoxyquinolin-2-yl)vinyl)-1,3-phenylene diacetate], the antitrypanosomal activity class [2] was “moderate (Moderate activity: 25 μg/mL > EC50 < 50 μg/mL)” and the CC50 at 72 h [3] was 6.9 µg/mL and 17.2 µM.
